In PMC5361402 (Diabetes, 2014):

Tests used:
[1] = cited from earlier work
[2] = tested on: patients with type 1 and type 2 diabetes; conditions: phase II, patients previously treated with other basal insulins; cited from earlier work
[3] = cited from earlier work; remark: listed apart in the source
conscious dogs = test: Euglycemic clamp with tracer and hepatic balance measurements in conscious dogs; format: in vivo, dog; conditions: control group (regular human insulin 0.11 nmol/kg/h iv, n=6)
Summary of the method: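 Conscious dogs had 30 min of basal sampling (90–120 min), then a 5-h euglycemic clamp (120–420 min). Somatostatin and regular human insulin (no priming dose) were given by peripheral vein, glucagon intraportally at basal 0.5 ng ⋅ kg−1 ⋅ min−1, and glucose infused to hold euglycemia. [3H]glucose tracer; Ra from Mari circulatory model; hepatic organ-balance calculations; triglycerides assayed spectrophotometrically; n = 6.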

[4] = Plasma insulin / serum LY concentrations and organ extraction during the clamp; format: in vivo, dog
[5] = regular insulin 0.11 nmol/kg/h iv during the clamp, dog

insulin degludec
T1/2 relative to that of glargine [1]: approximately two times

insulin glargine
Body weight change [2]: modest weight gain

insulin: endogenously secreted insulin to which the liver is exposed
Hepatic extraction of the insulin to which the liver is exposed [3]: 50–60%

regular insulin: regular human insulin infused via peripheral vein in the control group
Change from baseline in net hepatic glucose balance by 420 min (conscious dogs): 10.3 ± 1.4 µmol ⋅ kg^-1 ⋅ min^−1 | Fall of arterial plasma triglyceride concentration below baseline by 420 min (conscious dogs): ~ 40% | Increase in non-HGU over the basal rate in the final hour (conscious dogs): 11.1 ± 4.5 µmol ⋅ kg^−1 ⋅ min^−1 | Time to NEFA nadir after the start of the clamp period (conscious dogs): ≤ 90 min | Nadir of NEFA concentrations (conscious dogs; arterial plasma): 271 ± 57 µmol/L | Fall from basal in endogenous glucose Ra by the final hour (conscious dogs; tracer-determined): 8.9 ± 1.9 µmol ⋅ kg^−1 ⋅ min^−1 | Portal vein insulin concentration during the clamp ([4]; control group (regular human insulin 0.11 nmol/kg/h iv, n=6)): ~ 50 % of basal | Fractional hepatic extraction [4, 5]: 50 ± 3% | Fractional renal extraction [4, 5]: 61 ± 3%
